Experimental data from ChEMBL document CHEMBL4673287, “Synthesis and biological evaluation of novel antipsychotic trans-4-(2-(1,2,4,5-tetrahydro-3H-benzo[d]azepin-3-yl)ethyl)cyclohexan-1-amine derivatives targeting dopamine/serotonin receptor subtypes” (Bioorg Med Chem Lett, 2021).

Key:
[1] = biological target: T1, Adrenergic receptor alpha-1 (Homo sapiens, UniProt P35348+P25100+P35368); experiment: Binding affinity to adrenergic alpha1 receptor (unknown origin); format: protein assay
T1 sequence (P35348 whole entry): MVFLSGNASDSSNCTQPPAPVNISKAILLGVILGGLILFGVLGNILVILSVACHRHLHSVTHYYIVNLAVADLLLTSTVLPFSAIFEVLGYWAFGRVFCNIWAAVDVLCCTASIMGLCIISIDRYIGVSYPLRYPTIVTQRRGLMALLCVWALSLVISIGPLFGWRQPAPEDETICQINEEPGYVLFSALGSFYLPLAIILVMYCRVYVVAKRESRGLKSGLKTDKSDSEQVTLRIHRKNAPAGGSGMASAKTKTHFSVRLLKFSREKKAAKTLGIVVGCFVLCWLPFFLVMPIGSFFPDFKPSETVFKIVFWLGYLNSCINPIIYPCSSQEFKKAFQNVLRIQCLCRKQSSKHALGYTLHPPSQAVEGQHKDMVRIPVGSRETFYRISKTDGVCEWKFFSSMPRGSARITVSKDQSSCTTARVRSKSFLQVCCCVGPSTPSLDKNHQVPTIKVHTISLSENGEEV
T1 sequence (P25100 whole entry): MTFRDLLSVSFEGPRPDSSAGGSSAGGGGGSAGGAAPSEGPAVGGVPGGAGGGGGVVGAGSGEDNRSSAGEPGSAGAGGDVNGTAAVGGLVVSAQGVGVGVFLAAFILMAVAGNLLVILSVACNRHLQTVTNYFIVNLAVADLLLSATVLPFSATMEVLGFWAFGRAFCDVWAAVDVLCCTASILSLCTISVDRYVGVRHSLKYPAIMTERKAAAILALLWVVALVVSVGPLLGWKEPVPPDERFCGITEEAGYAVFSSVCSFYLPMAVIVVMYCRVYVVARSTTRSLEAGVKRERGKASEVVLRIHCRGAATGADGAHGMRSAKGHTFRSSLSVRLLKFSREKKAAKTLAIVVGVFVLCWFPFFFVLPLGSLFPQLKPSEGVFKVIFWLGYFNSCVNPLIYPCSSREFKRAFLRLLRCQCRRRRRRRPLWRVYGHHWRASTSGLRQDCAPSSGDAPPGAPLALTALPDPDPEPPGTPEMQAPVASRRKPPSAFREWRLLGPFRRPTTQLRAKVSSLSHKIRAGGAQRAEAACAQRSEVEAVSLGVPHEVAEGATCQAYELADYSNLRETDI
T1 sequence (P35368 whole entry): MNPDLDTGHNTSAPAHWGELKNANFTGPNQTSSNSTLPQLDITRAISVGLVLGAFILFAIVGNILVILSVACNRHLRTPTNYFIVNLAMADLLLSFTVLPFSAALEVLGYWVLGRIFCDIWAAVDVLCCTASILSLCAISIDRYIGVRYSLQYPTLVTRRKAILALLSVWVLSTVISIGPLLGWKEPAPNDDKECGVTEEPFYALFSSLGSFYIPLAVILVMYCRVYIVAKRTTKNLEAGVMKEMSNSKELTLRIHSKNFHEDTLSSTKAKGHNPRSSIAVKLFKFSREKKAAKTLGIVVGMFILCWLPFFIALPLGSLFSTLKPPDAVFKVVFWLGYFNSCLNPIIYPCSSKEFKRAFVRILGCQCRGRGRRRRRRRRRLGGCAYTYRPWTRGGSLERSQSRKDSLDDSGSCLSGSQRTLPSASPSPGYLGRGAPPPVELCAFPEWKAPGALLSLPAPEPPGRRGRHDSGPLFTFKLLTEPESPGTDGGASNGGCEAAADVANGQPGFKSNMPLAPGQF

Rattus norvegicus = experiment: Antipsychotic activity in orally dosed Sprague-Dawley rat assessed as inhibition of PCP-induced hyperactivity administered 20 mins before PCP stimulation and measured after 1 hr; format: functional, organism-based; conditions: dose 1-10 mg/kg, time 80.0 min
How it was run: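 Male Sprague-Dawley rats dosed orally 20 min before PCP (5 mg/kg) injection. Locomotor activity recorded for 1 h after PCP, read as total travel distance. Mean ± standard error of the mean, n = 8-10 per group.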

[2] = biological target: T2, Adrenergic receptor alpha-1 (Rattus norvegicus, UniProt P15823+P23944+P43140); experiment: Displacement of [3H]-prazosin from adrenergic alpha1 in rat cerebral cortex; format: tissue-based
T2 sequence (P15823 whole entry): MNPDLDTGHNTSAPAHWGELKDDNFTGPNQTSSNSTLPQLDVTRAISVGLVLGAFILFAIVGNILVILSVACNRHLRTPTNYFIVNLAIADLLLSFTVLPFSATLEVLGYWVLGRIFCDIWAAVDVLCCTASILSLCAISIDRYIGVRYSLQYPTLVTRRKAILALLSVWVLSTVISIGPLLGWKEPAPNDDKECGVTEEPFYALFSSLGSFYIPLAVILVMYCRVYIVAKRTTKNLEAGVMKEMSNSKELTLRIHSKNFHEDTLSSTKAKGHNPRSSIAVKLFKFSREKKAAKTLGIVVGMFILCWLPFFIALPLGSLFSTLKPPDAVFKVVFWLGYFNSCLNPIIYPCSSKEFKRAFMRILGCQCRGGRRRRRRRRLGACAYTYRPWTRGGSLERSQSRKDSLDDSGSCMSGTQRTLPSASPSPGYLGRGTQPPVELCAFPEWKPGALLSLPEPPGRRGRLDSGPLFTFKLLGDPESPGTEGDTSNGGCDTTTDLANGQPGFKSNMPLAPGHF
T2 sequence (P23944 whole entry): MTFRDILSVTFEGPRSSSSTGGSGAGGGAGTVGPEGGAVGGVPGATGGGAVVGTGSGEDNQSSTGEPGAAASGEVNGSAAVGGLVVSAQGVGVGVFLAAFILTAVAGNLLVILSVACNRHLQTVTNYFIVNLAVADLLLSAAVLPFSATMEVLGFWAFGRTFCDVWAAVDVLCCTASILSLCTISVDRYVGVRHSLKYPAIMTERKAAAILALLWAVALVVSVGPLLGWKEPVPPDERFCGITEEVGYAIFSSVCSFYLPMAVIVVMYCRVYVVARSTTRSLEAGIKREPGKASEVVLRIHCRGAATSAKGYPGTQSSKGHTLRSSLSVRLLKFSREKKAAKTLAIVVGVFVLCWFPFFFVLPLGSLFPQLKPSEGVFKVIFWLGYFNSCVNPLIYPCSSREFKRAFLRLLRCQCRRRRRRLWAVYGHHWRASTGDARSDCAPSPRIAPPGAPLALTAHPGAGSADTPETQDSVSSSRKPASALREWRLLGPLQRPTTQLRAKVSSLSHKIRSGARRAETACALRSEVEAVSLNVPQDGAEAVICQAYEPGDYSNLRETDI
T2 sequence (P43140 whole entry): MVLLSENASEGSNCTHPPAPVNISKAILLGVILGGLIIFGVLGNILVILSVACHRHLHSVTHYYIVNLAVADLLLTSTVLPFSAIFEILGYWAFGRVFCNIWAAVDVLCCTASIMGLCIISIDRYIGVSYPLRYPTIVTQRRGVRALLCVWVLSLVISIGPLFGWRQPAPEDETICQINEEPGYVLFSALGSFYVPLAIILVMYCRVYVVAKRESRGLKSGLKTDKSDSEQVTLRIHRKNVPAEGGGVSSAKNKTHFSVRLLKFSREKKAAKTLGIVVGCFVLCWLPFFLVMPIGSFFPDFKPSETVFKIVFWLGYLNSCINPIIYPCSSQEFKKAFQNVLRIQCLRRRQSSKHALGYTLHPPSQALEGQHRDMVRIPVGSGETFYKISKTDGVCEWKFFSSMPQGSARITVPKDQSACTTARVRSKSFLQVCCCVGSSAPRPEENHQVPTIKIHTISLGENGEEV
How it was run: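 Eight-concentration displacement curves, two independent experiments in duplicate, value is the mean Ki.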

| Structure (SMILES) | Ki [1] | Activity (Rattus norvegicus) | Ki [2] |
| --- | --- | --- | --- |
| CN1CC2c3ccccc3Oc3ccc(Cl)cc3C2C1 (stereo not drawn) [ASENAPINE] | 1.2 nM |  |  |
| CN(C)C(=O)N[C@H]1CC[C@H](CCN2CCN(c3cccc(Cl)c3Cl)CC2)CC1 [CARIPRAZINE] |  | Dose-dependent effect | 155 nM |
